CHO-K1 Ca antag: M1 antagonist counterscreen hit in parental CHO-K1 cells. ATP-induced calcium, Fluo-8 fluorescence. inhibition, % at 3 µM. 0.6% of 360,000 active;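 active means inhibition above a per-plate cutoff, the plate's mean sample inhibition plus 3 SD, cut at about 24% in these data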;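 further: 0% = DMSO plus EC80 ATP and 100% = DMSO alone without ATP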
CHO-K1 Ca ag: counter-screen for M1 agonists: effect in parental CHO-K1 cells | Fluo-8 calcium fluorescence; scaled to maximal ATP response, vehicle zero | activation, % at 3 µM | 0.48% of 360,000 active | AID 602248, 2012; in the data active means activation above about 15%;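 further: untransfected CHO-K1 host cells lacking M1 receptor as counterscreen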
M1 PAM parental: nonselective calcium activators in parental CHO-K1 cells, primary screen, counter-screen for M1 PAM project, cell-based, Fluo-8 calcium fluorescence, full deck, 1536-well; 0.02% of 360,000 active; ATP EC20; 0% at ATP EC20, 100% at ATP max; AID 602247, 2012; activation, % at 3 µM;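 active means activation above the run cutoff, the mean activation of all test compounds plus 3 SD, cut at about 40% in these data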;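 further: peak over basal fluorescence ratio in a 140 s read after ATP addition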
OX1R antag-1: antagonists of human orexin 1 receptor (OX1R) | OX1R-expressing cells, FRET antagonist read-out | inhibition, % at 6.6 µM | 1.8% of 330,000 active; in the data active means inhibition mostly above about 38%, no sharp cut-off; inactive means mostly below about 40%;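 further: 0% = agonist challenge alone and 100% = reference antagonist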
Target sequence (O43613 whole entry, looked up): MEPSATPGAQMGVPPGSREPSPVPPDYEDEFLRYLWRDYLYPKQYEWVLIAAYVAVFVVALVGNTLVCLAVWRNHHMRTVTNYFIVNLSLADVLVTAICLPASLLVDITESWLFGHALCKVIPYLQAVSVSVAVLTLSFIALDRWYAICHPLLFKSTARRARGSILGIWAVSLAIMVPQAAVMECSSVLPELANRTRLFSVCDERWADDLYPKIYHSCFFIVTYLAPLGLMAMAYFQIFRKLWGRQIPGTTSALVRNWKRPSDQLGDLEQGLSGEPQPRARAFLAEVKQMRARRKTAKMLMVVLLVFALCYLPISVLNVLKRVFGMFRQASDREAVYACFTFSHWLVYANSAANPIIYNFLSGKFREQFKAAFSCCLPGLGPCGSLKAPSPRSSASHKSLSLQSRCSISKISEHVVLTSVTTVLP
CHO parental Ca: ATP-evoked calcium signal inhibitors, parental CHO, primary screen, counter-screen for OX1R antagonist project, cell-based, fluorescence, Fluo-8 calcium dye. AID 463079, 2010. parental CHO-K1, ATP-induced calcium, Fluo-8 fluorescence. 0.63% of 330,000 active. inhibition, % at 5.6 µM;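 active means inhibition above that plate's mean sample inhibition plus 3 SD, cut at about 26% in these data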;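 further: 0% = ATP-challenged DMSO wells and 100% = DMSO wells without ATP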
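Material: parental CHO cells / Compound: single nominal dose of 5.6 µM per compound / Signal: Fluo-8 fluorescence / Replicates: singlicate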
OX1R antag-2: OX1R (HCRTR1) antagonists, primary screen, fluorescence, CHO/OX1R cells, Fluo-8 calcium, orexin A | Orexin/Hypocretin receptor type 1 (Homo sapiens), O43613 | Fluo-8 calcium fluorescence | inhibition, % at 5 µM | 0.43% of 330,000 active | AID 434989, 2010;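 active means inhibition above its plate's threshold, mean inhibition of all tested compounds on the plate plus 3 SD, cut at about 37% in these data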;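 further: 0% = orexin A challenge wells and 100% = SB-334867-A antagonist wells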
* marks the source's active call; other numbers are inactive results; . = no result shown. Shown are actives, neighbours in structure and some others; about 2.9% of the full set was active somewhere.

SMILES	CHO-K1 Ca antag	CHO-K1 Ca ag	M1 PAM parental	OX1R antag-1	CHO parental Ca	OX1R antag-2
CCCC(=O)Nc1ccc(C(=O)NNC(=O)c2cccc([N+](=O)[O-])c2)cc1	-6.6	0.9	18.7	31.4	0.6	-11.2
COCCn1c(SCC(=O)N2CCCc3ccccc32)nc2c(c1=O)SC(C)C2 (stereo unspecified)	-8.7	0.2	4.4	19.8	-17.6	-29.4
O=C(/C(N=Nc1cccc(C(F)(F)F)c1)=C(/O)c1cccs1)C(F)(F)F	1.8	16.5*	20.6	11.4	-16.5	-24.6
CCN(c1ccc(OC)cc1)S(=O)(=O)c1cc(-c2cc(C)no2)ccc1OC	-7.9	0.6	13.9	11.0	0.8	-12.2
O=C(C1CCC(CNc2c(N3CCCCC3)c(=O)c2=O)CC1)N1CCCC1 (stereo unspecified)	-14.1	0.2	11.3	2.3	-9.0	6.1
N#C/C(=C\c1ccc(O)cc1)C(=O)NCc1cccc(Cl)c1	-10.0	16.7*	2.8	0.8	4.6	-2.5
O=C(Nc1cccc2c1CCCC2)c1cc(C2CCCCN2C(=O)CCCc2ccccc2)on1 (stereo unspecified)	-10.2	0.8	17.6	.	.	.
O=C(CSc1cccc[n+]1[O-])Nc1cc(Cl)ccc1[N+](=O)[O-]	-11.6	0.6	16.2	38.3*	4.2	2.9
COc1ccc(CCNC(=O)Cc2ccc(OCc3ccccc3)c(OC)c2[N+](=O)[O-])cc1OCc1ccccc1	18.3	7.1	2.7	24.7	45.6*	35.3
CC(CNS(=O)(=O)c1ccccc1)Sc1nncn1C (stereo unspecified)	-8.4	1.4	3.2	6.4	-4.0	-7.0
O=C(COC(=O)C1CCN(S(=O)(=O)c2ccc3c(c2)OCCO3)CC1)Nc1ccc(C(F)(F)F)cc1	24.4*	1.6	-15.6	12.2	-1.4	6.8
CC(=O)C1CCC2C3CC(O)C4=CC(=O)CCC4(C)C3C(=O)CC12C (stereo unspecified)	0.0	10.5	-14.3	.	.	.
CC(=O)C1=C(O)C(=O)N(c2ccc(C)cc2)C1c1ccc([N+](=O)[O-])cc1 (stereo unspecified)	14.3	16.1*	14.9	27.3	-6.3	-3.7
CC(C)OP(=O)(c1ccc(N(C)C)cc1)C(O)c1cccnc1 (stereo unspecified)	-0.2	0.8	-1.4	-1.6	-18.7	-26.5
O=C(Oc1cccc([N+](=O)[O-])c1)c1ccc2c(=O)n3c(nc2c1)CCC3	-7.6	7.3	2.4	8.4	-13.1	-4.4
CC(=O)C1=C(C)NC(=S)NC1c1cc([N+](=O)[O-])ccc1O (stereo unspecified)	-6.6	16.8*	0.1	21.9	-3.0	-3.2
O=[N+]([O-])c1cc([N+](=O)[O-])c2cc3ccccc3nc2c1	-5.4	-0.3	0.8	7.6	-0.2	4.5
CCOC(=O)c1cn2nc(Oc3cccc(C(F)(F)F)c3)ccc2n1	-7.0	0.2	14.7	-5.0	-19.7	-30.7
O=C(NCC1CCCO1)C1CCCN(S(=O)(=O)c2cccc3nsnc23)C1 (stereo unspecified)	1.1	-0.2	0.7	55.3*	-8.7	-2.4
O=C(Nc1cccc2ccccc12)N1CCc2ccccc2C1	20.1	-0.5	-7.5	30.8	-16.6	-27.2
CN1CCN(c2ccc(NC(=O)c3ccc([N+](=O)[O-])o3)cc2Cl)CC1	-0.4	2.6	9.5	53.6*	17.4	-6.8
Cc1cc(C)n2nc(CCCCc3nc4nc(C)cc(C)n4n3)nc2n1	.	.	.	-2.5	3.0	-4.4
CCCC1NC(=O)c2cccnc2-n2c1nc1ccc(Cl)cc1c2=O (stereo unspecified)	-7.2	0.1	14.8	.	.	.
Cc1cc(C(F)(F)F)nc(CCNCc2c(C(=O)N3CCCC3)nc3ccccn23)n1	1.1	1.0	13.3	19.5	-23.6	-28.6
O=C(COC(=O)c1cnccn1)c1ccc([N+](=O)[O-])cc1	-2.0	0.0	11.9	44.0*	-5.7	-1.5
SMILES	CHO-K1 Ca antag	CHO-K1 Ca ag	M1 PAM parental	OX1R antag-1	CHO parental Ca	OX1R antag-2
COC(=O)c1cc(C(=O)OCC(=O)NNC(=O)c2cccs2)cc([N+](=O)[O-])c1	-9.1	0.5	10.5	59.9*	-8.7	-17.0
COCCNc1nnc(SCC(=O)Nc2nnc(-c3ccccc3)o2)s1	-5.6	0.6	20.2	12.2	0.0	-6.1
O=S(=O)(c1ccc(F)cc1)n1cnc2ccccc21	2.6	-0.4	5.6	-4.8	-10.8	-25.1
O=C(Nc1ccc(Cl)cc1)Nc1ccccc1CC[N+](=O)[O-]	23.7*	9.8	-13.6	26.5	-0.9	1.0
O=C(N/N=C/c1ccc([N+](=O)[O-])cc1)c1cccnc1	-5.9	1.2	18.1	72.2*	1.6	-17.9
Cc1ccc(CN2CCC(Oc3cccc(C(=O)NCc4cccnc4)c3)CC2)o1	-21.9	2.0	17.4	7.5	-25.5	-22.0
CC(C)C[C@H](NC(=O)c1[nH]cnc1C(=O)Nc1ccc(CNC(=O)OC(C)(C)C)cc1)C(=O)OC(C)(C)C	-29.1	0.1	47.7*	8.8	-31.8	-27.4
CCc1ccc(N=Nc2ccc(O)c3[nH]cnc23)cc1	18.3	12.7	-15.4	-0.9	30.3	46.5*
COCc1ccc(CN2CCC(C(=O)Nc3cccc(-c4cccc(Cl)c4)c3)CC2)o1	7.9	5.6	-1.9	12.3	61.0*	73.9*
Cc1ccccc1C(=O)NNS(=O)(=O)c1ccc(F)cc1	24.1*	0.0	-4.9	.	.	.
CCN(CC)C(=O)C1=C(C)N(CCCOC)C(=O)C(CC(=O)NCCc2ccccn2)C1 (stereo unspecified)	29.9*	0.1	-12.2	.	.	.
CCCc1cc(=O)oc2c3c(cc(OCC(=O)NCCN4CCOCC4)c12)OC(C)(C)CC3	-0.4	0.9	-3.6	12.1	-9.5	-35.8
COc1cc(SSc2cc(OC)cc([N+](=O)[O-])c2N)c(N)c([N+](=O)[O-])c1	-15.6	1.8	-6.2	17.9	-11.0	-10.6
CCN(CC(=O)Nc1ccccc1-c1ccccc1)Cc1nc2ccccc2c(=O)[nH]1	-8.6	1.2	3.4	66.5*	-24.1	-10.0
Cn1c(=O)c(=O)n(C)c2cc(S(=O)(=O)N3CCCC3C(=O)NCc3cccs3)ccc21 (stereo unspecified)	-11.5	2.5	10.5	16.2	-2.6	-2.3
COc1ccc(NC(=O)c2ccccc2-c2ccccc2)c(C)c1	-11.8	0.0	12.5	-1.3	-23.1	-30.6
CC1=NN(c2ccccc2)C(=O)/C1=C\c1ccc(Oc2ccc([N+](=O)[O-])cc2[N+](=O)[O-])cc1	-6.5	3.4	20.4	50.4*	0.9	13.3

Bioassay records deposited in PubChem BioAssay by The Scripps Research Institute Molecular Screening Center.
